Calls of active or inactive are those of the source. No cut-off for these calls is given here.
Columns and labels:
MOLT-4 = experiment: Antiproliferative activity against human MOLT4 cells after 72 hrs by MTT assay; assay type: functional, cell-based; conditions: MOLT-4, 72 h
PC-3 = experiment: Antiproliferative activity against human PC3 cells after 72 hrs by MTT assay; assay type: functional, cell-based; conditions: PC-3, 72 h
Mus musculus [1] = experiment: Toxicity in nu BALB/c mouse xenografted with human HT-29 cells assessed as reduction in body weight at 50 mg/kg , po administered for 25 consecutive days measured every day during compound dosing; assay type: organism-based; conditions: in vivo
[2] = AUC (0 to t) in Sprague-Dawley rat at 10 mg/kg, po by LC-MS/MS analysis; assay type: ADME, organism-based; conditions: in vivo
[3] = MRT (0 to t) in Sprague-Dawley rat at 10 mg/kg, po by LC-MS/MS analysis; assay type: ADME, organism-based; conditions: in vivo
How it was run: (§1)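 Sprague–Dawley rats (N = 6) dosed with the hydrochloride salt, 2 mg/kg IV or 10 mg/kg PO. Jugular vein blood drawn at set time points and kept on ice. Plasma separated by centrifugation, stored at -80 °C, and quantified by LC-MS/MS.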

AGS = experiment: Antiproliferative activity against human AGS cells after 72 hrs by MTT assay; assay type: functional, cell-based
[4] = Half life in Sprague-Dawley rat at 2 mg/kg, iv by LC-MS/MS analysis; assay type: ADME, organism-based; conditions: in vivo; how it was run: as §1
[5] = AUC (0 to t) in Sprague-Dawley rat at 2 mg/kg, iv by LC-MS/MS analysis; assay type: ADME, organism-based; conditions: in vivo; how it was run: as §1
[6] = target: Macrophage colony-stimulating factor 1 receptor (Homo sapiens, UniProt P07333); experiment: Inhibition of C-fms (unknown origin) after 40 mins by kinase-Glo assay
Chain of Macrophage colony-stimulating factor 1 receptor (P07333 whole entry): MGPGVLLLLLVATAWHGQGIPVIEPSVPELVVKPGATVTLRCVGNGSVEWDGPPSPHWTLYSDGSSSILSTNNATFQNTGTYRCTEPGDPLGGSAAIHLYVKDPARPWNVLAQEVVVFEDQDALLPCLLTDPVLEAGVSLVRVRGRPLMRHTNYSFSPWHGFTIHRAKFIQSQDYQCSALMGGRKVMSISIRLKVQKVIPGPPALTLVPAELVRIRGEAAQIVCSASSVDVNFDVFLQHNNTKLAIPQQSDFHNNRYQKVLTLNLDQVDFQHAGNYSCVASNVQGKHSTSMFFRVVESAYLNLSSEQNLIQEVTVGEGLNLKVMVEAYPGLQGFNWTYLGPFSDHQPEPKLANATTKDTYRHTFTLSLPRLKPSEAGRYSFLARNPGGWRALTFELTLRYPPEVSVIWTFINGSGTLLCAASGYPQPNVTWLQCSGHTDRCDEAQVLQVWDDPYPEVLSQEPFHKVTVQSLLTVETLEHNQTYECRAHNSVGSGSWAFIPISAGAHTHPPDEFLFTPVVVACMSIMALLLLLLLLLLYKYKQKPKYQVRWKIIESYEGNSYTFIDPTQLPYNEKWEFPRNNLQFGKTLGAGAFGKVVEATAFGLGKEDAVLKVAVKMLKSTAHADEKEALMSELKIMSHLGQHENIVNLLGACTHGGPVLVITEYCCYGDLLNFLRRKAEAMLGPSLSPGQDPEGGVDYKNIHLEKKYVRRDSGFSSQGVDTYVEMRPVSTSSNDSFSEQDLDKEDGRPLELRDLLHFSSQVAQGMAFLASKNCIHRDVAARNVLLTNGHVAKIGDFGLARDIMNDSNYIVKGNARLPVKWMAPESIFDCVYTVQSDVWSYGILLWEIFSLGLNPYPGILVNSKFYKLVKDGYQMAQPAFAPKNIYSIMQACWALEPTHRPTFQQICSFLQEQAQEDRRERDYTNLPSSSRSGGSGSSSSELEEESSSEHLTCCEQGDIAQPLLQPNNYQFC

HUVEC [7] = experiment: Cytotoxicity activity against HUVEC after 72 hrs by MTT assay; assay type: cell-based; conditions: Homo sapiens
How it was run: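 HUVECs kept in RPMI1640 with 10% FBS at 37 °C, 5% CO2. Cells seeded the day before, grown 12 h, then exposed to a range of compound concentrations for 72 h. Then 0.5% MTT added for 4 h, formazan dissolved in DMSO, and absorbance read at 570 nm.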

HT-29 [8] = experiment: Antitumor activity against human HT-29 cells xenografted in BALB/c nu mouse assessed as tumor growth inhibition at 50 mg/kg, po administered for 25 consecutive days measured every 3 days during compound dosing relative to control; assay type: functional; conditions: HT-29, po, read-out: TGI
How it was run: (§2)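 HT-29 cells (1×10^7) implanted s.c. in right flank of male BALB/c-nu mice aged 5–6 weeks. At about 100 mm³ (day 10), mice randomized 6 per group and dosed orally for 25 consecutive days. Controls received PBS with 5% DMSO. T/C is mean RTV (Vt/V0) treated over control. TGI taken from final tumor weights. Student's two-tailed t test.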

[9] = Oral bioavailability in Sprague-Dawley rat at 10 mg/kg by LC-MS/MS analysis; assay type: ADME, organism-based; conditions: in vivo; how it was run: as §1
Mus musculus [10] = experiment: Hepatotoxicity in nu BALB/c mouse xenografted with human HT-29 cells at 50 mg/kg , po administered for 25 consecutive days by macroscopic analysis; assay type: toxicity, organism-based; conditions: in vivo
How it was run: (§3)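 HT-29 xenografted male BALB/c-nu mice dosed orally for 25 days, with PBS (5% DMSO) controls. After treatment mice were sacrificed and dissected, and internal organ injury was examined macroscopically.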

[11] = Cmax in Sprague-Dawley rat at 2 mg/kg, iv by LC-MS/MS analysis; assay type: ADME, organism-based; set-up: dose 2 mg/kg, route intravenous; conditions: in vivo; how it was run: as §1
ACHN = experiment: Antiproliferative activity against human ACHN cells after 72 hrs by MTT assay; assay type: functional, cell-based
[12] = target: Histone deacetylase 1/2/3 (Homo sapiens) (UniProt Q13547+O15379+Q92769); conditions: HeLa, at 1 µM
Histone deacetylase 3 = Histone deacetylase 3 (Homo sapiens, UniProt O15379)
Chain of Histone deacetylase 3 (O15379 whole entry): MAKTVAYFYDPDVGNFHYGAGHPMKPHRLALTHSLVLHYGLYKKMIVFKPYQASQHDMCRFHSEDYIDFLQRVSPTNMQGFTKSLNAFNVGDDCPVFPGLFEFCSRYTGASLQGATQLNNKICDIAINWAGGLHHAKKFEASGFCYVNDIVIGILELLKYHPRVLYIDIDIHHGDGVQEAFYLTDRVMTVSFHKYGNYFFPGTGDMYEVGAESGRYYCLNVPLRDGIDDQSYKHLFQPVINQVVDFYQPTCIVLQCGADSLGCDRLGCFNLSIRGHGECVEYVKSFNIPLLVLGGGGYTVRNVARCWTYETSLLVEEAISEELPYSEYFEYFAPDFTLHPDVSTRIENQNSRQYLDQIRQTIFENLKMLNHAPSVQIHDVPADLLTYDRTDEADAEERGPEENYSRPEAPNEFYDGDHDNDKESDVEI

KG-1 = experiment: Antiproliferative activity against human KG1 cells after 72 hrs by MTT assay; assay type: functional, cell-based; conditions: KG-1, 72 h
HUVEC [13] = experiment: Antiangiogenic activity in human HUVEC cells assessed as reduction in capillary-like tubular network formation at 0.1 uM after 6 hrs by phase-contrast microscopy; assay type: functional, cell-based
How it was run: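 HUVECs trypsinized and seeded at 40000/well on Matrigel polymerized 0.5 h at 37 °C. Cells held 6 h at 37 °C in M199 with 5% FBS, with compound or DMSO. Tube formation viewed and photographed by phase-contrast microscopy at 200 magnification. Three independent experiments.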

Mus musculus [14] = experiment: Toxicity in nu BALB/c mouse spleen xenografted with human HT-29 cells at 50 mg/kg , po administered for 25 consecutive days by macroscopic analysis; assay type: organism-based; conditions: in vivo; how it was run: as §3
[15] = Tmax in Sprague-Dawley rat at 10 mg/kg, po by LC-MS/MS analysis; assay type: ADME, organism-based; conditions: in vivo; how it was run: as §1
[16] = target: Vascular endothelial growth factor receptor 1 (Homo sapiens, UniProt P17948); experiment: Inhibition of VEGFR-1 (unknown origin) after 40 mins by kinase-Glo assay
How it was run: (§4)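 Kinase-Glo luminescent assay run by a contract lab. Compound, kinase, substrate and ATP diluted in kinase buffer and incubated 40 min at room temperature. IC50 obtained by nonlinear regression of normalized dose–response.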

HT-1080 = experiment: Antiproliferative activity against human HT1080 cells after 72 hrs by MTT assay; assay type: functional, cell-based; conditions: HT-1080, 72 h
[17] = Apparent volume of distribution in Sprague-Dawley rat at 2 mg/kg, iv by LC-MS/MS analysis; assay type: ADME, organism-based; conditions: in vivo, read-out: Vz; how it was run: as §1
[18] = Tmax in Sprague-Dawley rat at 2 mg/kg, iv by LC-MS/MS analysis; assay type: ADME, organism-based; conditions: in vivo; how it was run: as §1
HeLa = experiment: Antiproliferative activity against human HeLa cells after 72 hrs by MTT assay; assay type: functional, cell-based
[19] = Half life in Sprague-Dawley rat at 10 mg/kg, po by LC-MS/MS analysis; assay type: ADME, organism-based; conditions: in vivo; how it was run: as §1
Thoracic aorta = experiment: Antiangiogenic activity in Sprague-Dawley rat thoracic aorta ring assessed as reduction in micro-vessel growth at 5 uM treated every day for 6 days by matrigel-based inverted microscopic analysis relative to control; assay type: functional, tissue-based
How it was run: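 Aortas taken from 4–6-week-old Sprague–Dawley rats, cut into 1-mm rings and embedded in Matrigel. Rings held 30 min at 37 °C, 5% CO2, then treated daily for 6 days with compound or 0.5% DMSO vehicle. Microvessel outgrowth photographed on day 7 at ×200. Three independent experiments.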

Histone deacetylase 1 = Histone deacetylase 1 (Homo sapiens, UniProt Q13547); experiment: Inhibition of HDAC1 (unknown origin) using fluorogenic substrate preincubated for 5 mins followed by substrate addition measured after 30 mins by fluorescence-based assay
Chain of Histone deacetylase 1 (Q13547 whole entry): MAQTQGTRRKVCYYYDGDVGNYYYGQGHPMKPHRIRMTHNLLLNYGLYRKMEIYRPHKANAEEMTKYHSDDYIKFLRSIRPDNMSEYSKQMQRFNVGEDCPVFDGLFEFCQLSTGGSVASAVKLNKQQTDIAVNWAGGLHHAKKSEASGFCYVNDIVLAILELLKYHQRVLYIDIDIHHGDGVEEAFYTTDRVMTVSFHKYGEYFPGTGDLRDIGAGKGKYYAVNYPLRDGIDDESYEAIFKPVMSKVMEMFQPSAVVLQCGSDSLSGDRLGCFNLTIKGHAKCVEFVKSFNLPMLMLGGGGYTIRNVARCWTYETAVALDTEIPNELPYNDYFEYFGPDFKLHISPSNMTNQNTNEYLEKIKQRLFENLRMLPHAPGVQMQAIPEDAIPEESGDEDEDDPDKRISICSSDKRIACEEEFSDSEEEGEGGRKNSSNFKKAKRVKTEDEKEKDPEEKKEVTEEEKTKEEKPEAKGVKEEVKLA

[20] = Cmax in Sprague-Dawley rat at 10 mg/kg, po by LC-MS/MS analysis; assay type: ADME, organism-based; set-up: dose 10 mg/kg, route oral; conditions: in vivo; how it was run: as §1
Histone deacetylase 2 = Histone deacetylase 2 (Homo sapiens, UniProt Q92769)
Chain of Histone deacetylase 2 (Q92769 whole entry): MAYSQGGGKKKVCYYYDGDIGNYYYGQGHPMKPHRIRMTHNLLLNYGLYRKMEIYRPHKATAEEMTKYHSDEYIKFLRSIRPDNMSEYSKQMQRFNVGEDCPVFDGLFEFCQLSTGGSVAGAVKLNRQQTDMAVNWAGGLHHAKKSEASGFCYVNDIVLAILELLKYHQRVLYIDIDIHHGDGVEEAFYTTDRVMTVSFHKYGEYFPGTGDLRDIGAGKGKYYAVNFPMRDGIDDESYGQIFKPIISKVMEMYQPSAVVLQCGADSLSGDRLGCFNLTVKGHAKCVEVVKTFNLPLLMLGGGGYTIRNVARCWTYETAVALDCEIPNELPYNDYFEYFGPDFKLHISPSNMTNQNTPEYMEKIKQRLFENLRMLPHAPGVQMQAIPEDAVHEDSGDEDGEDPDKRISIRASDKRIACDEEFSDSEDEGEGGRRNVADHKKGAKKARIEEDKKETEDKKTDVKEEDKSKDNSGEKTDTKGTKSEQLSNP

HT-29 [21] = experiment: Antitumor activity against human HT-29 cells xenografted in BALB/c nu mouse assessed as tumor growth level at 50 mg/kg, po administered for 25 consecutive days measured every 3 days during compound dosing relative to control; assay type: functional; how it was run: as §2
[22] = target: Fibroblast growth factor receptor 1 (Homo sapiens, UniProt P11362); experiment: Inhibition of FGFR1 (unknown origin) after 40 mins by kinase-Glo assay
Chain of Fibroblast growth factor receptor 1 (P11362 whole entry): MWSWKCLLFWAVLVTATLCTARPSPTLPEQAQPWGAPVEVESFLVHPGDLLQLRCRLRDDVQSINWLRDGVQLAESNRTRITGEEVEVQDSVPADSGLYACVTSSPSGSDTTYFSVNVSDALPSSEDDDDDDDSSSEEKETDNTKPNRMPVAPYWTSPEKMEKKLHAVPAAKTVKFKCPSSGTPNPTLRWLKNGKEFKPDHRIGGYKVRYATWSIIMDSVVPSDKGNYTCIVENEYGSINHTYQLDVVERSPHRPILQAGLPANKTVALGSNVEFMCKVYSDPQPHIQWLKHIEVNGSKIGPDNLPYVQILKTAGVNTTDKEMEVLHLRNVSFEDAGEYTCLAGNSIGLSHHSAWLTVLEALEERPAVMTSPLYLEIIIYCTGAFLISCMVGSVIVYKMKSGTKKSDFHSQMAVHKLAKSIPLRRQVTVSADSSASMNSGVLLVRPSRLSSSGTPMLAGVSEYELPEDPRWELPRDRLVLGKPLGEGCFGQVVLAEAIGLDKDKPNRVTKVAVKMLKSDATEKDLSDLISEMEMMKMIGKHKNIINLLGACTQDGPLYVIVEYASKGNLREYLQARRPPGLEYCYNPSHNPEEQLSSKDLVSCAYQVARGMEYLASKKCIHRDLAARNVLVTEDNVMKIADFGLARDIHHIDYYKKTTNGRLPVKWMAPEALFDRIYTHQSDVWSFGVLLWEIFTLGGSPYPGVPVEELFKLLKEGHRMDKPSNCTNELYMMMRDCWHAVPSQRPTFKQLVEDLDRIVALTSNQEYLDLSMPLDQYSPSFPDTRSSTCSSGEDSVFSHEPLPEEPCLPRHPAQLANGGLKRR

[23] = target: Vascular endothelial growth factor receptor 2 (Homo sapiens, UniProt P35968); experiment: Inhibition of VEGFR-2 (unknown origin) after 40 mins by kinase-Glo assay; how it was run: as §4
Chain of Vascular endothelial growth factor receptor 2 (P35968 whole entry): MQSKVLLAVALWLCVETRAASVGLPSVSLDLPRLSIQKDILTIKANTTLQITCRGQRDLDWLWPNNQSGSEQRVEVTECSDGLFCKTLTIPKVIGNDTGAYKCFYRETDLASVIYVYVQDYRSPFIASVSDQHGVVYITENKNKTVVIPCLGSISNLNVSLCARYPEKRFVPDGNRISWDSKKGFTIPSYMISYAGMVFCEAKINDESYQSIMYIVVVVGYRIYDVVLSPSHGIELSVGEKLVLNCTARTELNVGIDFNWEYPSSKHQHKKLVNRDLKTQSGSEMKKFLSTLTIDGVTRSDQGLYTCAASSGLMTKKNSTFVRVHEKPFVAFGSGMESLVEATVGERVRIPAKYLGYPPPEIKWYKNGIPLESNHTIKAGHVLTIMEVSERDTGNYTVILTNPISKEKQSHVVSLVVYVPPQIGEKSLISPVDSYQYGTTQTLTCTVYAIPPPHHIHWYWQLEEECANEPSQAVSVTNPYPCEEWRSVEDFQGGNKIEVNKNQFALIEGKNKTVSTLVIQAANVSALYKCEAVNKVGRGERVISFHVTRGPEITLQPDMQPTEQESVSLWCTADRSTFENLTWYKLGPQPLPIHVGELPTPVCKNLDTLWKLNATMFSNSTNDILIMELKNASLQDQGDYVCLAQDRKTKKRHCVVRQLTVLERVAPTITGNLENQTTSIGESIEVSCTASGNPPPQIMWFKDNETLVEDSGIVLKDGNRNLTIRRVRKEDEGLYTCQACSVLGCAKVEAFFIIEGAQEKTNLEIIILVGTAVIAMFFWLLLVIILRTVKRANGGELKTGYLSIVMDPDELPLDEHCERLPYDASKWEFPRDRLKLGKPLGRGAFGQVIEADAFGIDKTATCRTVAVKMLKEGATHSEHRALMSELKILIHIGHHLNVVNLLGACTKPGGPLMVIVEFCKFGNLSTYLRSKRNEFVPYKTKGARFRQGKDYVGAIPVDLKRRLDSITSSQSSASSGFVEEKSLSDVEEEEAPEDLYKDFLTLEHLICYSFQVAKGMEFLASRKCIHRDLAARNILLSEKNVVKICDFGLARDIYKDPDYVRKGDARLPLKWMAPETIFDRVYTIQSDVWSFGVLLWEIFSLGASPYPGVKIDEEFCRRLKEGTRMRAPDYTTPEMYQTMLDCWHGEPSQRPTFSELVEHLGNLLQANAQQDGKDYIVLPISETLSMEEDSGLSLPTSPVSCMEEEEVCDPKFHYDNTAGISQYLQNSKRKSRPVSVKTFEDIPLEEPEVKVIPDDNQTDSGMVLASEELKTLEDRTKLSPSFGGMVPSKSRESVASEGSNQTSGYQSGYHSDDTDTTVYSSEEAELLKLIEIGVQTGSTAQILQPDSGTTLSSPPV

SMILES: Cc1c2ccc(N(C)c3ccnc(Nc4ccc(C(=O)Nc5ccccc5N)cc4)n3)cc2nn1C
- IC50 (MOLT-4): 940 nM
- IC50 (PC-3): 2380 nM
- Activity (Mus musculus [1]): Non-Toxic
- AUC(0-t) [2]: 8570 ng·h/mL
- MRT last [3]: 2.54 h
- IC50 (AGS): > 5 µM
- half-life [4]: 98.4 min
- AUC(0-t) [5]: 2380 ng·h/mL
- IC50 [6]: 351 nM
- IC50 (HUVEC [7]): 16 µM
- inhibition in vivo at 50 mg/kg (HT-29 [8]): 40%
- bioavailability [9]: 72%
- Activity (Mus musculus [10]): Non-Toxic
- Cmax [11]: 2780 ng/mL
- IC50 (ACHN): > 5 µM
- inhibition [12]: Active
- IC50 (Histone deacetylase 3): 430 nM
- IC50 (KG-1): 670 nM
- Activity (HUVEC [13]): Active
- Activity (Mus musculus [14]): Non-Toxic
- Tmax [15]: 30 min
- IC50 [16]: 22 nM
- IC50 (HT-1080): > 5 µM
- Vd [17]: 2.06 L/kg
- Tmax [18]: 4.8 min
- IC50 (HeLa): 1710 nM
- half-life [19]: 126 min
- Activity (Thoracic aorta): Active
- IC50 (Histone deacetylase 1): 590 nM
- Cmax [20]: 3240 ng/mL
- IC50 (Histone deacetylase 2): 910 nM
- T/C (HT-29 [21]): 65%
- IC50 [22]: 192 nM
- IC50 [23]: 37 nM
